Screening results as filed in PubChem BioAssay.
An excerpt weighted towards active compounds, which were near 4.1% of everything screened.
KCNK3 inh = human KCNK3 channel inhibitors, primary screen, CHO cells, FluxOR thallium flux, B-score. Potassium channel subfamily K member 3 (Homo sapiens), O14649. FluxOR fluorescence; active compounds read low. B-score at 10 µM. actives 0.84% (n = 340,000). AID 602410, 2012;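 active means B-score under library mean minus 4 SD, starting fluorescence ratio at most library mean plus 5 SD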;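 further: more negative B-score means stronger inhibition of thallium flux through KCNK3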
KCNQ1 inh = inhibitors of human KCNQ1 channel, primary screen, cell-based, thallium flux, high-throughput; CHO-K1 KCNQ1, FluxOR thallium flux fluorescence; active compounds read high; B-score at 10 µM; actives 1.3% (n = 310,000); AID 2642, 2010;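 active means compounds whose thallium flux B-score, printed positive for inhibition, exceeds three library SD while starting fluorescence stays within three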;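 further: channel opened by potassium depolarization with thallium stimulus after 20 min compound exposure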
Cl transport mod = KCC2 cotransporter modulators, thallium flux, primary screen, cell-based, HEK293 KCC2, FluoZin-2 fluorescence, MLSMR; KCC2 cells, thallium flux FluoZin-2 fluorescence; B-score of Tl+ flux slope (higher = more flux/activation; lower = inhibition) at 10 µM; actives 2.2% (n = 190,000);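 active means thallium flux slope and its plate-corrected score both differing from the plate sample mean at a set confidence after two filtering rounds, in either direction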;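 further: slope of fluorescence scaled to starting intensity during 10 to 20 s after thallium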
Target sequence (Q9H2X9 whole entry, looked up): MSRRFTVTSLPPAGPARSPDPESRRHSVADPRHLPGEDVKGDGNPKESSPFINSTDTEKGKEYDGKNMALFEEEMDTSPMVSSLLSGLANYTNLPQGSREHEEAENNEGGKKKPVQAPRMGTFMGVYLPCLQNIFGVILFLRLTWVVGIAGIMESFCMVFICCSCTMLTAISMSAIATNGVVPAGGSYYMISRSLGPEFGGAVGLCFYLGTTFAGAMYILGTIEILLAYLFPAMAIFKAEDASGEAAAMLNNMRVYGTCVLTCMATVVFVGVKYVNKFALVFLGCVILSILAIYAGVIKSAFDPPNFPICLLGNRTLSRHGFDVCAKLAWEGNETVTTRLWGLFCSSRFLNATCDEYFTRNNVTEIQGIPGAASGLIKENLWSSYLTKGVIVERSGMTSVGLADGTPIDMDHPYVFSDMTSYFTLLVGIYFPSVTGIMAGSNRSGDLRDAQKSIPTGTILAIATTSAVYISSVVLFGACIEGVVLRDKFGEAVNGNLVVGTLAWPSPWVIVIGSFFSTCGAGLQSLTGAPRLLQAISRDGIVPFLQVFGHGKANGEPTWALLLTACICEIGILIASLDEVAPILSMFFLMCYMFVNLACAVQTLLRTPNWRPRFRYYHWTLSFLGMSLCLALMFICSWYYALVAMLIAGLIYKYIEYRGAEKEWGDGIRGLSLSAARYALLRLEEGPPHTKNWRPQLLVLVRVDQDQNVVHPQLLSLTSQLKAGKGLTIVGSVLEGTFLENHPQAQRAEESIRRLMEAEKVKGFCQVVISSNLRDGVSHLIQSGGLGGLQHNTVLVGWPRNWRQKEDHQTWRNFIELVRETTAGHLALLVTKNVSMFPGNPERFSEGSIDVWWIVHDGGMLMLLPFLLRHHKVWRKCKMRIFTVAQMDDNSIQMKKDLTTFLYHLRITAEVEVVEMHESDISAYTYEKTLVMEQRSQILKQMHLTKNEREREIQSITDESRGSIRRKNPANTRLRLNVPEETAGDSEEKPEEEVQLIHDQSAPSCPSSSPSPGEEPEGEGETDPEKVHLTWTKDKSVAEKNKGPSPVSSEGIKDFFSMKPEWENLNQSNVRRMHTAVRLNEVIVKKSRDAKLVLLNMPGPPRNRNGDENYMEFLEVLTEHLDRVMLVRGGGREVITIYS
hERG rescue = hERG rescue from dofetilide block, primary screen, cell-based, CHO-hERG, FluxOR thallium flux, dofetilide IC70; Voltage-gated inwardly rectifying potassium channel KCNH2 (Homo sapiens), Q12809; dofetilide IC70 present; activation (rescue from dofetilide block), less the hit threshold, % at 10 µM; actives 0.51% (n = 310,000);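 active means activation above the mean of controls blocked by dofetilide plus 5 SD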;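 further: thallium influx through hERG after potassium depolarization seen as dye fluorescence rise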
KCNQ1 act = potentiators or activators of KCNQ1 channel, primary screen, cell-based, thallium flux, high-throughput. AID 2648, 2010. B-score at 10 µM. Potassium voltage-gated channel subfamily KQT member 1 (Homo sapiens), P51787. CHO-K1 KCNQ1, thallium flux FluxOR fluorescence; active compounds read high. actives 0.35% (n = 310,000);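 active means fluorescence ratio B-score, a plate-corrected score, at least three library SD, with initial intensity B-score within 5 SD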
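Schedule – 37 °C overnight plating, 90-min dark dye load, 20-min compound pretreatment · System – stable KCNQ1 CHO-K1 line · Probe or stimulus – thallium- and potassium-containing depolarizing buffer · Measured by – kinetic FluxOR fluorescence, 10 s baseline plus 110 s post-stimulus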
KCNK9 inh = KCNK9 potassium channel inhibitors, primary screen, HEK293 cells, thallium flux; Potassium channel subfamily K member 9 (Homo sapiens), Q9NPC2; FluxOR thallium flux fluorescence; active compounds read low; B-score at 10 µM; actives 1.2% (n = 310,000);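 active means ratio B-score over 3 SD below the library mean, with starting fluorescence within 5 SD of its mean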;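 further: negative B-score means less thallium flux so channel inhibition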
Large screens that a line does not name were inactive.

Cc1ccc2c(c1)c(-c1ccccc1)nc1nnnn12	hERG rescue 6.0
COc1ccc(-n2cccc2/C=C2\C(=N)N3N=C(c4ccco4)SC3=NC2=O)cc1	none
CC1CCC(C(C)C)C(OC(=O)Cn2c(-c3ccc(F)cc3)[n+](C)c3ccccc32)C1 (stereo not given)	none (no result: KCNQ1 inh, hERG rescue, KCNQ1 act, KCNK9 inh)
COc1ccc(NC(=O)CCNS(=O)(=O)c2cccc3nsnc23)c(OC)c1	none (no result: Cl transport mod)
NC(=O)c1nn(CC(=O)Nc2cccc(S(=O)(=O)N3CCCC3)c2)c(=O)c2ccccc12	none (no result: KCNQ1 inh, Cl transport mod, hERG rescue, KCNQ1 act, KCNK9 inh)
O=c1ccc(-c2ccccc2)nn1Cc1ccccc1	none (no result: Cl transport mod)
CCOC(=O)c1ccc2c(c1)N(CC)/C(=C\C=C1/SC(=S)N(CC)C1=O)N2CC	none (no result: KCNK3 inh, KCNQ1 inh, hERG rescue, KCNQ1 act, KCNK9 inh)
COc1ccc(-c2csc(NC(C)c3nc4cc(C(F)(F)F)ccc4n3CCOCCO)n2)cc1 (stereo not given)	none (no result: Cl transport mod)
Cc1c(C(=O)Nc2ccc3c(c2)OCCO3)sc2ncnc(N3CCCCC3C)c12 (stereo not given)	none (no result: Cl transport mod)
COc1cc(NC(=O)c2ccc(S(=O)(=O)N(C)c3ccccc3)cc2)cc(OC)c1	KCNK3 inh -9.1 (no result: KCNQ1 inh, Cl transport mod, hERG rescue, KCNQ1 act, KCNK9 inh)
Cc1ccc2nc3c(cc2c1)c(NC(=O)C(C)(C)C)nn3CC(C)C	none (no result: Cl transport mod)
Cc1sc2nc(SCC(=O)NCc3ccco3)n(CCc3ccccc3)c(=O)c2c1C	none (no result: Cl transport mod)
CCOc1cc(/C=C2/C(=N)N3N=C(CC)SC3=NC2=O)ccc1OC(=O)c1ccco1	none (no result: Cl transport mod)
Cc1ccc(O)c(-c2cc(C(=O)Nc3cccnc3)[nH]n2)c1	none
Cc1cnc(NC(=O)c2cccc(S(=O)(=O)N3CCOCC3)c2)s1	none (no result: KCNQ1 inh, Cl transport mod, hERG rescue, KCNQ1 act, KCNK9 inh)
O=C(O)c1cc([N+](=O)[O-])ccc1NCCCc1ccccc1	KCNQ1 inh 6 (no result: Cl transport mod)
O=C(Nc1ccc(Cl)cc1)N(CCCN1CCOCC1)Cc1cccs1	none
CC(C)Cn1c(N)c(C(=O)COC(=O)c2c(O)c(Cl)cc(Cl)c2Cl)c(=O)n(C)c1=O	KCNK3 inh -10.2 (no result: KCNQ1 inh, Cl transport mod, hERG rescue, KCNQ1 act, KCNK9 inh)
COc1ccc(C(C)NCCC(c2ccc(OC(C)C)cc2)c2ccccc2OC)cc1 (stereo not given)	KCNQ1 inh 6 (no result: Cl transport mod)
CCCCOP(=O)(OCCCC)C(Nc1ccc(C(=O)OCC)cc1)c1ccncc1 (stereo not given)	KCNQ1 inh 6 (no result: Cl transport mod)
COc1ccc(N/C=C(\C#N)c2nc3ccccc3n2C)c(OC)c1	KCNK9 inh -7 (no result: Cl transport mod)
COc1ccc(NC(=O)C(=O)NNC(=O)c2ccc(Cl)cc2Cl)cc1	hERG rescue 4.7, KCNQ1 act 62 (no result: Cl transport mod)
Oc1[nH]c2ccccc2c1N=NC(=S)NCC1CCCO1 (stereo not given)	Cl transport mod 4.2
COc1ccc(Br)cc1/C=C/C(=O)NC(=S)Nc1ccc(CN2CCOCC2)cc1	KCNQ1 inh 8 (no result: Cl transport mod)
Fc1ccc(NC(=S)NC2CC3CCC(C2)N3Cc2ccco2)cc1 (stereo not given)	none
Cc1cc(/C=C2\C(=N)N3N=C(C(C)C)SC3=NC2=O)c(C)n1Cc1ccccc1	KCNQ1 act 20
Cn1c(=O)c2c(nc(N3CCc4ccccc4C3)n2Cc2ccc(Br)cc2)n(C)c1=O	KCNK9 inh -7
COc1ccc(C(=O)N2C(=S)NC(=O)/C2=C\c2ccc(C)cc2)cc1	Cl transport mod 7.9
COc1ccc(-c2nc(CC(=O)Nc3cccc(S(=O)(=O)NC4=NCCC4)c3)cs2)cc1	none (no result: KCNQ1 inh, Cl transport mod, hERG rescue, KCNQ1 act, KCNK9 inh)
O=C1CCN(Cc2ccccc2)C=C1c1ccc(Br)cc1	none (no result: KCNQ1 inh, Cl transport mod, hERG rescue, KCNQ1 act, KCNK9 inh)
Cc1cc(C)c2[nH]c(O)c(N=NC(=S)NCC3CCCO3)c2c1 (stereo not given)	none
Cc1ccc(C(C)C)cc1NC(=O)Nc1ccc([N+](=O)[O-])cc1	KCNQ1 inh 7
Cc1ccc(C)c(OCCC(=O)OCC(=O)Nc2ccc(Cl)cn2)c1	none (no result: Cl transport mod)
CC(C)c1ccc(NC(=O)C(c2ccc3c(c2)OCO3)N2CCCCC2)cc1 (stereo not given)	KCNK9 inh -7.4
CCOC(=O)N1CCN(C(=O)CSCC(=O)N=c2sc3cc(OC)ccc3n2C)CC1	none (no result: KCNQ1 inh, Cl transport mod, hERG rescue, KCNQ1 act, KCNK9 inh)
O=c1c(C(c2ccc(O)cc2)c2c(O)nc3n(c2=O)CCS3)c(O)nc2n1CCS2	hERG rescue 6.7
c1ccc(Nc2scc(-c3ccccc3)[n+]2Cc2ccco2)cc1	none
Oc1cc(CNCc2ccccc2)c(O)cc1CNCc1ccccc1	none (no result: KCNQ1 inh, Cl transport mod, hERG rescue, KCNQ1 act, KCNK9 inh)
Cc1ccc(NC(=O)CSCC(=O)Nc2cc(Cl)ccc2N2CCOCC2)cc1	KCNQ1 inh 6 (no result: Cl transport mod)
COC(=O)C(Cc1ccc(O)cc1)NC(=O)Cn1cc(C)c(=O)[nH]c1=O (stereo not given)	none (no result: KCNQ1 inh, Cl transport mod, hERG rescue, KCNQ1 act, KCNK9 inh)
Cc1ccc(NC(=O)CSc2ncc3ccccn23)cc1C	hERG rescue 5.9
Cc1ccc(-c2nnc3c4ccccc4c(C)nn23)cc1NC(=O)c1ccco1	none (no result: KCNK3 inh, KCNQ1 inh, hERG rescue, KCNQ1 act, KCNK9 inh)
COc1ccc(-n2nc(C(=O)c3cccs3)cc(-c3nc4ccccc4[nH]3)c2=N)cc1	none
COc1ccccc1CNC(=O)COC(=O)c1cc2ccccc2o1	none (no result: KCNQ1 inh, Cl transport mod, hERG rescue, KCNQ1 act, KCNK9 inh)
O=C(NC(NNc1ccc([N+](=O)[O-])cc1)(C(F)(F)F)C(F)(F)F)c1ccc(F)cc1	KCNQ1 inh 6
Cc1ccc(/C=N/Nc2nc(N3CCCCC3)nc(N3CCCCC3)n2)o1	none
CCC(CC)c1nnc(NC(=O)c2ccc3ccccc3n2)s1	Cl transport mod 15.7
Cc1cc(C)cc(-n2c(C)cc(/C=N\NC(=O)COc3cccc4cccnc34)c2C)c1	KCNQ1 inh 7
C[C@H](CO)N1C[C@H](C)[C@@H](CN(C)S(=O)(=O)c2ccccc2)Oc2ccc(NS(=O)(=O)c3ccccc3)cc2C1=O	none (no result: KCNQ1 inh, Cl transport mod, hERG rescue, KCNQ1 act, KCNK9 inh)
Cc1c(Cc2ccccc2)c(=O)oc2cc(OCC(=O)NC(Cc3ccc(Cl)cc3)C(=O)O)ccc12 (stereo not given)	KCNK9 inh -7.3 (no result: Cl transport mod)
O=C(Nc1ccccc1)N1CCN(c2cccc(C(F)(F)F)c2)CC1	KCNK9 inh -7.44 (no result: Cl transport mod)
Clc1ccc(-[n+]2c(-c3cccc(Br)c3)[nH]c3nc4ccccc4nc32)cc1	KCNQ1 inh 10
CCOC(=O)CC(=O)CSc1ncnc2c1nnn2-c1ccc(OC)cc1	hERG rescue 7.0
CC(C)(C)c1ccc(C(=O)NCCC(=O)Nc2cc(Cl)ccc2N2CCOCC2)cc1	none (no result: KCNQ1 inh, Cl transport mod, hERG rescue, KCNQ1 act, KCNK9 inh)
CCOC(=O)c1cc2c(c(-c3ccccc3)n1)[C@@H](CCO)N(S(=O)(=O)C(C)(C)C)C2	none (no result: KCNQ1 inh, Cl transport mod, hERG rescue, KCNQ1 act, KCNK9 inh)
COc1ccccc1N(CC(=O)NCCSCc1ccc(C)cc1)S(=O)(=O)c1ccccc1	KCNQ1 inh 10 (no result: Cl transport mod)
COc1ccc2[nH]cc(CCn3ccc(O)c(C/C=C/c4ccccc4)c3=O)c2c1	none
CSC(=S)N/N=C(\C)c1ccccc1	Cl transport mod 143, hERG rescue 20, KCNQ1 act 45
CCCCOC(=O)C[N+](C)(C)CCOC1CC2CCC1(C)C2(C)C (stereo not given)	KCNQ1 inh 7
